Publication PMC6426238 (Helvetica chimica acta, 2018)

Tests used:
Caco2-cells = conditions: degraded cyanophycin dipeptides; cited from earlier work
HEK293 cells = experiment: cell penetration by confocal fluorescence microscopy; type: cell-based; conditions: FAM-labeled peptides, membrane stain R18
Summary of the method: (§1)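 FAM-labelled octa-Adp derivatives (side chains as free carboxylic acids, esters or amides) were purified by preparative HPLC. Unless stated otherwise, TFA counter-ions were removed with OH-form anion-exchange resin before use.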

MCF-7 cells = experiment: as above; type: cell-based; conditions: FAM-labeled peptides, membrane stain R18
Summary of the method: as §1

Plasmodium berghei = experiment: parasitaemia reduction after intravenous tail-vein injection to infected mice; type: in vivo; conditions: P. berghei-infected mice
Summary of the method: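 Single intravenous injection into the tail vein of mice, either uninfected or infected with Plasmodium berghei. Test compound was given in 0.9% NaCl at 0.01 ml/g body weight, with doses in μmol/kg. Oligo-arginine TFA salts were treated with Amberlyst A-26 (OH form) resin to remove TFA. Doses refer to the free peptide unless a TFA salt is stated. Read-outs were acute signs (death and its timing, heart rate, ataxia) and parasitaemia reduction in infected mice.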

| cell permeability (CFM) (HEK293 cells) | cell permeability (CFM) (MCF-7 cells) | Compound | absorption by Caco2-cells (Caco2-cells) | further results |
| --- | --- | --- | --- | --- |
| – | – | NCCCC[C@H](NC(=O)C[C@H](N)C(=O)O)C(=O)O [β-Asp-Lys] | absorbed | – |
| – | – | N=C(N)NCCC[C@H](NC(=O)CC(N)C(=O)O)C(=O)O (stereo partly drawn) [H-Adp-OH, H-βAsp-αArg-OH] | absorbed | – |
| does not enter the cells at all | does not enter the cells at all | FAM-Adp8-NH2 [Compound 7] | – | – |
| – | – | O=CN(O)CCCP(=O)(O)O [Na-fosmidomycin, fosmidomycin] | – | Parasitaemia reduction (Plasmodium berghei; i.v. dose 1.5·10^4 μmol/kg): No parasitaemia reduction (Parasitaemia reductions < 20% must be considered non-significant in this investigation: ‘no parasitaemia reduction’); Parasitaemia reduction (Plasmodium berghei; i.v. dose 1.5·10^6 μmol/kg): 95% Parasitaemia reduction; Parasitaemia reduction (Plasmodium berghei; i.v. dose 5·10^3 μmol/kg): No parasitaemia reduction (Parasitaemia reductions < 20% must be considered non-significant in this investigation: ‘no parasitaemia reduction’); Parasitaemia reduction (Plasmodium berghei; i.v. dose 5·10^5 μmol/kg): 72% Parasitaemia reduction |
| mediocre to high cell permeability | mediocre to high cell permeability | FAM-(Adp(OMe))8-NH2 [Compound 8] | – | – |
| mediocre to high cell permeability | mediocre to high cell permeability | FAM-(Adp(NMe2))8-NH2 [Compound 9] | – | – |
